# Laboratory results reported in ChEMBL document CHEMBL1153598, “Syntheses of low-hemolytic antimicrobial gratisin peptides” (Bioorg Med Chem Lett, 2009).
# Non-standard residues stand in square brackets, D forms with d. Residues, ends and D or L forms follow the SMILES beside them. Orn = NCCC[C@H](N)C(=O)O
# How the values were obtained:
# [1] = system: Bacillus subtilis; assay: Antibiotic activity against Bacillus subtilis NBRC 3513 by microplate dilution assay; format: functional
# Outline: (§1)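 Minimum inhibitory concentration determined by microplate dilution, inoculum 10⁶ organisms per ml. Strains tested: Bacillus subtilis NBRC 3513, Bacillus megaterium ATCC 19213, Staphylococcus epidermidis NBRC 12933, Staphylococcus aureus NBRC 12732, Pseudomonas aeruginosa NBRC 3080, Escherichia coli NBRC 12734. MIC reported in µg/mL.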
# [2] = system: Priestia megaterium; assay: Antibiotic activity against Bacillus megaterium ATCC 19213 by microplate dilution assay; format: functional; outline: as §1
# [3] = system: Staphylococcus epidermidis; assay: Antibiotic activity against Staphylococcus epidermidis NBRC 12933 by microplate dilution assay; format: functional; outline: as §1
# [4] = system: Staphylococcus aureus; assay: Antibiotic activity against Staphylococcus aureus NBRC 12732 by microplate dilution assay; format: functional; outline: as §1
# [5] = system: Pseudomonas aeruginosa; assay: Antibiotic activity against Pseudomonas aeruginosa NBRC 3080 by microplate dilution assay; format: functional; outline: as §1
# [6] = system: Escherichia coli; assay: Antibiotic activity against Escherichia coli NBRC 12734 by microplate dilution assay; format: functional; outline: as §1
# [7] = Cytotoxicity against human red blood cells assessed as hemolysis after 30 mins; format: cell-based; details: erythrocyte, 0.5 h
SMILES,MIC [1] [µg/mL],MIC [2] [µg/mL],MIC [3] [µg/mL],MIC [4] [µg/mL],MIC [5] [µg/mL],MIC [6] [µg/mL],Activity [7]
CC(C)C[C@@H]1NC(=O)[C@H](CCCN)NC(=O)[C@H](C(C)C)NC(=O)[C@@H]([C@H](C)O)NC(=O)[C@@H]2CCCN2C(=O)[C@@H](Cc2ccccc2)NC(=O)[C@H](CC(C)C)NC(=O)[C@H](CCCN)NC(=O)[C@H](C(C)C)NC(=O)[C@@H]([C@H](C)O)NC(=O)[C@@H]2CCCN2C(=O)[C@@H](Cc2ccccc2)NC1=O [listing 1 of 2 here],100,100,100,50,> 100,> 100,
CC(C)C[C@@H]1NC(=O)[C@H](CCCN)NC(=O)[C@H](C(C)C)NC(=O)[C@@H](CCC(=O)O)NC(=O)[C@@H]2CCCN2C(=O)[C@@H](Cc2ccccc2)NC(=O)[C@H](CC(C)C)NC(=O)[C@H](CCCN)NC(=O)[C@H](C(C)C)NC(=O)[C@@H](CCC(=O)O)NC(=O)[C@@H]2CCCN2C(=O)[C@@H](Cc2ccccc2)NC1=O,> 100,> 100,> 100,> 100,> 100,> 100,Dose-dependent effect
CC(C)C[C@@H]1NC(=O)[C@H](CCCN)NC(=O)[C@H](C(C)C)NC(=O)CNC(=O)[C@@H]2CCCN2C(=O)[C@@H](Cc2ccccc2)NC(=O)[C@H](CC(C)C)NC(=O)[C@H](CCCN)NC(=O)[C@H](C(C)C)NC(=O)CNC(=O)[C@@H]2CCCN2C(=O)[C@@H](Cc2ccccc2)NC1=O,100,100,> 100,100,> 100,> 100,Dose-dependent effect
CC(C)C[C@@H]1NC(=O)[C@H](CCCN)NC(=O)[C@H](C(C)C)NC(=O)[C@@H]([C@H](C)O)NC(=O)[C@@H]2CCCN2C(=O)[C@@H](Cc2ccccc2)NC(=O)[C@H](CC(C)C)NC(=O)[C@H](CCCN)NC(=O)[C@H](C(C)C)NC(=O)[C@@H]([C@H](C)O)NC(=O)[C@@H]2CCCN2C(=O)[C@@H](Cc2ccccc2)NC1=O [listing 2 of 2 here],,,,,,,Dose-dependent effect
CC(C)C[C@@H]1NC(=O)[C@H](CCCN)NC(=O)[C@H](C(C)C)NC(=O)[C@@H](CCC(N)=O)NC(=O)[C@@H]2CCCN2C(=O)[C@@H](Cc2ccccc2)NC(=O)[C@H](CC(C)C)NC(=O)[C@H](CCCN)NC(=O)[C@H](C(C)C)NC(=O)[C@@H](CCC(N)=O)NC(=O)[C@@H]2CCCN2C(=O)[C@@H](Cc2ccccc2)NC1=O,12.5,12.5,25,25,> 100,> 100,Dose-dependent effect
CC(C)C[C@@H]1NC(=O)[C@H](CCCN)NC(=O)[C@H](C(C)C)NC(=O)[C@@H](C)NC(=O)[C@@H]2CCCN2C(=O)[C@@H](Cc2ccccc2)NC(=O)[C@H](CC(C)C)NC(=O)[C@H](CCCN)NC(=O)[C@H](C(C)C)NC(=O)[C@@H](C)NC(=O)[C@@H]2CCCN2C(=O)[C@@H](Cc2ccccc2)NC1=O (cyclo(L[dF]P[dA]V[Orn]L[dF]P[dA]V[Orn])),12.5,12.5,25,12.5,> 100,> 100,Dose-dependent effect
CC(C)C[C@@H]1NC(=O)[C@H](CCCN)NC(=O)[C@H](C(C)C)NC(=O)[C@@H](Cc2cnc[nH]2)NC(=O)[C@@H]2CCCN2C(=O)[C@@H](Cc2ccccc2)NC(=O)[C@H](CC(C)C)NC(=O)[C@H](CCCN)NC(=O)[C@H](C(C)C)NC(=O)[C@@H](Cc2cnc[nH]2)NC(=O)[C@@H]2CCCN2C(=O)[C@@H](Cc2ccccc2)NC1=O,12.5,12.5,25,12.5,> 100,> 100,Dose-dependent effect
CC(C)C[C@@H]1NC(=O)[C@H](CCCN)NC(=O)[C@H](C(C)C)NC(=O)[C@@H](CO)NC(=O)[C@@H]2CCCN2C(=O)[C@@H](Cc2ccccc2)NC(=O)[C@H](CC(C)C)NC(=O)[C@H](CCCN)NC(=O)[C@H](C(C)C)NC(=O)[C@@H](CO)NC(=O)[C@@H]2CCCN2C(=O)[C@@H](Cc2ccccc2)NC1=O,> 100,> 100,> 100,100,> 100,> 100,Dose-dependent effect
CC(C)C[C@@H]1NC(=O)[C@H](CCCN)NC(=O)[C@H](C(C)C)NC(=O)[C@@H]2CCCN2C(=O)[C@@H](Cc2ccccc2)NC(=O)[C@H](CC(C)C)NC(=O)[C@H](CCCN)NC(=O)[C@H](C(C)C)NC(=O)[C@@H]2CCCN2C(=O)[C@@H](Cc2ccccc2)NC1=O [GRAMICIDIN S] (cyclo(L[dF]PV[Orn]L[dF]PV[Orn])),3.13,3.13,3.13,3.13,25,25,Dose-dependent effect
CCC[C@H]1NC(=O)[C@@H]2CCCN2C(=O)[C@@H](Cc2ccccc2)NC(=O)[C@H](CC(C)C)NC(=O)[C@H](CCCN)NC(=O)[C@H](C(C)C)NC(=O)[C@@H](CCC)NC(=O)[C@@H]2CCCN2C(=O)[C@@H](Cc2ccccc2)NC(=O)[C@H](CC(C)C)NC(=O)[C@H](CCCN)NC(=O)[C@H](C(C)C)NC1=O,12.5,12.5,25,12.5,> 100,> 100,Dose-dependent effect
CC(C)C[C@@H]1NC(=O)[C@H](CCCN)NC(=O)[C@H](C(C)C)NC(=O)[C@@H](Cc2ccc(O)cc2)NC(=O)[C@@H]2CCCN2C(=O)[C@@H](Cc2ccccc2)NC(=O)[C@H](CC(C)C)NC(=O)[C@H](CCCN)NC(=O)[C@H](C(C)C)NC(=O)[C@@H](Cc2ccc(O)cc2)NC(=O)[C@@H]2CCCN2C(=O)[C@@H](Cc2ccccc2)NC1=O [GRATISIN],6.25,6.25,12.5,6.25,100,100,Dose-dependent effect
CC(C)C[C@@H]1NC(=O)[C@H](CCCN)NC(=O)[C@H](C(C)C)NC(=O)[C@@H](C(C)C)NC(=O)[C@@H]2CCCN2C(=O)[C@@H](Cc2ccccc2)NC(=O)[C@H](CC(C)C)NC(=O)[C@H](CCCN)NC(=O)[C@H](C(C)C)NC(=O)[C@@H](C(C)C)NC(=O)[C@@H]2CCCN2C(=O)[C@@H](Cc2ccccc2)NC1=O,6.25,6.25,12.5,12.5,> 100,> 100,Dose-dependent effect

# Further lines, with some results ahead:
MIC [1] [µg/mL],MIC [2] [µg/mL],MIC [3] [µg/mL],MIC [4] [µg/mL],MIC [5] [µg/mL],MIC [6] [µg/mL],SMILES,Activity [7]
6.25,6.25,6.25,6.25,12.5,25,CC(C)C[C@@H]1NC(=O)[C@H](CCCN)NC(=O)[C@H](C(C)C)NC(=O)[C@@H](CCCCN)NC(=O)[C@@H]2CCCN2C(=O)[C@@H](Cc2ccccc2)NC(=O)[C@H](CC(C)C)NC(=O)[C@H](CCCN)NC(=O)[C@H](C(C)C)NC(=O)[C@@H](CCCCN)NC(=O)[C@@H]2CCCN2C(=O)[C@@H](Cc2ccccc2)NC1=O,Dose-dependent effect
6.25,3.13,6.25,3.13,12.5,12.5,CC(C)C[C@@H]1NC(=O)[C@H](CCCN)NC(=O)[C@H](C(C)C)NC(=O)[C@@H](CCCNC(=N)N)NC(=O)[C@@H]2CCCN2C(=O)[C@@H](Cc2ccccc2)NC(=O)[C@H](CC(C)C)NC(=O)[C@H](CCCN)NC(=O)[C@H](C(C)C)NC(=O)[C@@H](CCCNC(=N)N)NC(=O)[C@@H]2CCCN2C(=O)[C@@H](Cc2ccccc2)NC1=O,Dose-dependent effect
6.25,6.25,12.5,12.5,100,> 100,CC(C)C[C@@H]1NC(=O)[C@H](CCCN)NC(=O)[C@H](C(C)C)NC(=O)[C@@H](CC(C)C)NC(=O)[C@@H]2CCCN2C(=O)[C@@H](Cc2ccccc2)NC(=O)[C@H](CC(C)C)NC(=O)[C@H](CCCN)NC(=O)[C@H](C(C)C)NC(=O)[C@@H](CC(C)C)NC(=O)[C@@H]2CCCN2C(=O)[C@@H](Cc2ccccc2)NC1=O,Dose-dependent effect
6.25,6.25,12.5,12.5,100,> 100,CC(C)C[C@@H]1NC(=O)[C@H](CCCN)NC(=O)[C@H](C(C)C)NC(=O)[C@@H](Cc2ccccc2)NC(=O)[C@@H]2CCCN2C(=O)[C@@H](Cc2ccccc2)NC(=O)[C@H](CC(C)C)NC(=O)[C@H](CCCN)NC(=O)[C@H](C(C)C)NC(=O)[C@@H](Cc2ccccc2)NC(=O)[C@@H]2CCCN2C(=O)[C@@H](Cc2ccccc2)NC1=O,Dose-dependent effect
6.25,6.25,6.25,3.13,50,100,CCCC[C@H]1NC(=O)[C@@H]2CCCN2C(=O)[C@@H](Cc2ccccc2)NC(=O)[C@H](CC(C)C)NC(=O)[C@H](CCCN)NC(=O)[C@H](C(C)C)NC(=O)[C@@H](CCCC)NC(=O)[C@@H]2CCCN2C(=O)[C@@H](Cc2ccccc2)NC(=O)[C@H](CC(C)C)NC(=O)[C@H](CCCN)NC(=O)[C@H](C(C)C)NC1=O,Dose-dependent effect
6.25,6.25,6.25,6.25,25,25,CC(C)C[C@@H]1NC(=O)[C@H](CCCN)NC(=O)[C@H](C(C)C)NC(=O)[C@@H](CCCN)NC(=O)[C@@H]2CCCN2C(=O)[C@@H](Cc2ccccc2)NC(=O)[C@H](CC(C)C)NC(=O)[C@H](CCCN)NC(=O)[C@H](C(C)C)NC(=O)[C@@H](CCCN)NC(=O)[C@@H]2CCCN2C(=O)[C@@H](Cc2ccccc2)NC1=O,Dose-dependent effect
